Test results from ChEMBL document CHEMBL1141261, “Eremophilane sesquiterpenes from Ligularia macrophylla” (J Nat Prod, 2007).
≈ marks a conversion by molar mass, not a printed value.

How the values were obtained:
MCF7 = assay: Cytotoxicity against human MCF7 cells; type: functional, cell-based
How it was run: (§1)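 Test samples were dissolved in DMSO and diluted into culture medium to a final DMSO level of ≤1% (v/v). Human lung carcinoma A-549 and breast adenocarcinoma MCF-7 lines were used. Cell culture and the remaining steps followed an earlier published protocol.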

A549 = assay: Cytotoxicity against human A549 cells; type: functional, cell-based; how it was run: as §1

| SMILES | EC50 (MCF7) [µg/mL] | EC50 (A549) [µg/mL] |
| --- | --- | --- |
| Cc1cc2c(C)coc2cc1[C@H](C)CCC=O | > 20 | 10 (≈ 43.4 µM) |
| Cc1coc2c1[C@@H](O)[C@]1(C)[C@@H](C)CC[C@@H]3O[C@@]31C2 | ≥ 20 | ≥ 20 |
| C/C=C(/C)C(=O)O[C@@H]1c2c(C)coc2C[C@]23O[C@H]2CC[C@H](C)[C@@]13C | > 20 | 9.4 (≈ 28.4 µM) |
| CC(C=O)C1=C[C@@]2(C)C(=CC1=O)[C@H](O)CC[C@@H]2C (mixture of isomers) | > 20 | 18.4 |
| Cc1coc2cc3c(c(C)c12)[C@@H](C)CCC3=O | 15.2 (≈ 66.6 µM) | 11.9 (≈ 52.1 µM) |
| Cc1cc2c(C)coc2c2c1CCCC2C (stereo not drawn) [FARFUGIN A] | 13.6 (≈ 63.5 µM) | 10.9 (≈ 50.9 µM) |
| Cc1coc2cc3c(c(C)c12)[C@@H](C)CC[C@@H]3O | 15.2 (≈ 66 µM) | 13.8 (≈ 59.9 µM) |
| C/C=C(/C)C(=O)O[C@H]1c2c(C)coc2C[C@H]2C(=O)CC[C@H](C)[C@]21C | ≥ 20 | ≥ 20 |
| C/C=C(/CO)C(=O)O[C@@H]1c2c(C)coc2C[C@@]23O[C@@H]2CC[C@H](C)[C@@]13C | 17.3 (≈ 49.9 µM) | > 20 |
